Measured values taken from ChEMBL document CHEMBL3286128 (J Med Chem, 2014).
The source made the active and inactive calls. The rule behind the calls is not given here.

What was measured:
[1] = target: T1, Human immunodeficiency virus type 1 integrase (Human immunodeficiency virus 1, UniProt Q7ZJM1); experiment: Inhibition of strand transfer activity of HIV-1 integrase using [gamma-32P]-labeled DNA as substrate
Procedure, shortened: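 Gel-based assay with radiolabelled oligonucleotide substrate and Mg2+ cofactor, measuring strand transfer by recombinant HIV-1 integrase. IC50 determined.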

[2] = target: T1, Human immunodeficiency virus type 1 integrase
[3] = system: Human immunodeficiency virus 1; experiment: Antiviral activity against HIV-1 harboring wild type integrase infected in human HOS cells pretreated with compound for 3 hrs by single-round HIV-1 infectivity assay; format: functional, organism-based; conditions: Human immunodeficiency virus 1, HOS
[4] = Retention time of the compound by HPLC analysis; format: physicochemical
Procedure, shortened: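 Preparative HPLC run as a linear gradient of solvent B over 30 min, starting at 30% B and ending at 70% or 80% B depending on the compound. Retention time was taken at elution.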

[5] = system: Human immunodeficiency virus 1; experiment: Antiviral activity against raltegravir-resistant HIV-1 harboring integrase G140S/Q148H double mutant infected in human HOS cells pretreated with compound for 3 hrs by single-round HIV-1 infectivity assay; format: functional, organism-based; conditions: Human immunodeficiency virus 1, HOS
[6] = system: Human immunodeficiency virus 1; experiment: Antiviral activity against INSTI-resistant HIV-1 harboring integrase G118R mutant infected in human HOS cells pretreated with compound for 3 hrs by single-round HIV-1 infectivity assay; format: functional, organism-based; conditions: Human immunodeficiency virus 1, HOS
Procedure, shortened: (§1)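 VSV-g-pseudotyped single-round HIV-1 luciferase vector (WT or mutant IN) made in 293T cells by calcium phosphate transfection, supernatant harvested at 48 h. HOS cells were seeded the day before, then pretreated with compound, 11 serial dilutions from 10 μM to 0.0005 μM, at 37 °C for 3 h. Virus was added and cells kept 48 h at 37 °C. Luciferase was read and normalised to infectivity without compound.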

[7] = system: Human immunodeficiency virus 1; experiment: Antiviral activity against HIV-1 harboring wild type integrase infected in human HOS cells pretreated with compound for 3 hrs by single-round HIV-1 infectivity assay in presence of 10% fetal bovine serum; format: functional, organism-based; conditions: Human immunodeficiency virus 1, HOS; procedure, shortened: as §1
[8] = system: Human immunodeficiency virus 1; experiment: Ratio of EC50 for INSTI-resistant HIV-1 harboring integrase R263K mutant infected in human HOS cells to EC50 for HIV-1 harboring integrase wild type integrase infected in human HOS cells; format: functional
HOS = experiment: Cytotoxicity against human HOS cells assessed as ATP level by luciferase reporter assay; format: cell-based
Procedure, shortened: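 HOS cells were exposed to compound and viability was read as ATP level by luciferase reporter. […] SI is CC50 divided by WT-vector EC50.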

[9] = Selectivity index, ratio of CC50 for human HOS cells to EC50 for HIV-1 harboring wild type integrase infected in human HOS cells; format: toxicity, cell-based; conditions: read-out: Ratio CC50/EC50
Procedure, shortened: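 HOS cells were exposed to compound and viability was read as ATP level by luciferase reporter. SI is CC50 divided by WT-vector EC50.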

[10] = system: Human immunodeficiency virus 1; experiment: Ratio of EC50 for raltegravir-resistant HIV-1 harboring integrase N155H mutant infected in human HOS cells to EC50 for HIV-1 harboring integrase wild type integrase infected in human HOS cells; format: functional
[11] = system: Human immunodeficiency virus 1; experiment: Antiviral activity against HIV-1 harboring wild type integrase infected in human HOS cells pretreated with compound for 3 hrs by single-round HIV-1 infectivity assay in presence of 5% fetal bovine serum; format: functional, organism-based; conditions: Human immunodeficiency virus 1, HOS; procedure, shortened: as §1
[12] = system: Human immunodeficiency virus 1; experiment: Antiviral activity against raltegravir-resistant HIV-1 harboring integrase N155H mutant infected in human HOS cells pretreated with compound for 3 hrs by single-round HIV-1 infectivity assay; format: functional, organism-based; conditions: Human immunodeficiency virus 1, HOS
[13] = system: Human immunodeficiency virus 1; experiment: Antiviral activity against INSTI-resistant HIV-1 harboring integrase R263K mutant infected in human HOS cells pretreated with compound for 3 hrs by single-round HIV-1 infectivity assay; format: functional, organism-based; conditions: Human immunodeficiency virus 1, HOS; procedure, shortened: as §1
[14] = target: Human immunodeficiency virus type 1 reverse transcriptase (Human immunodeficiency virus 1) (UniProt Q72547); experiment: Inhibition of HIV-1 reverse transcriptase RNase H activity-mediated -8 cleavage assessed as retention of -17 cleavage at 10 uM by agarose gel electrophoresis
[15] = system: Human immunodeficiency virus 1; experiment: Ratio of EC50 for INSTI-resistant HIV-1 harboring integrase G118R mutant infected in human HOS cells to EC50 for HIV-1 harboring integrase wild type integrase infected in human HOS cells; format: functional
[16] = system: Human immunodeficiency virus 1; experiment: Ratio of EC50 for raltegravir-resistant HIV-1 harboring integrase G140S/Q148H double mutant infected in human HOS cells to EC50 for HIV-1 harboring integrase wild type integrase infected in human HOS cells; format: functional
[17] = target: Human immunodeficiency virus type 1 reverse transcriptase (Human immunodeficiency virus 1) (UniProt Q72547); experiment: Inhibition of HIV-1 DNA-dependent DNA polymerase activity of reverse transcriptase after 60 mins by agarose gel electrophoresis
[18] = system: Human immunodeficiency virus 1; experiment: Ratio of EC50 for raltegravir-resistant HIV-1 harboring integrase Y143R mutant infected in human HOS cells to EC50 for HIV-1 harboring integrase wild type integrase infected in human HOS cells; format: functional
[19] = system: Human immunodeficiency virus 1; experiment: Antiviral activity against HIV-1 harboring wild type integrase infected in human HOS cells pretreated with compound for 3 hrs by single-round HIV-1 infectivity assay in presence of 15% fetal bovine serum; format: functional, organism-based; conditions: Human immunodeficiency virus 1, HOS; procedure, shortened: as §1
[20] = system: Human immunodeficiency virus 1; experiment: Antiviral activity against raltegravir-resistant HIV-1 harboring integrase Y143R mutant infected in human HOS cells pretreated with compound for 3 hrs by single-round HIV-1 infectivity assay; format: functional, organism-based; conditions: Human immunodeficiency virus 1, HOS

T1 sequence (Q7ZJM1 whole entry): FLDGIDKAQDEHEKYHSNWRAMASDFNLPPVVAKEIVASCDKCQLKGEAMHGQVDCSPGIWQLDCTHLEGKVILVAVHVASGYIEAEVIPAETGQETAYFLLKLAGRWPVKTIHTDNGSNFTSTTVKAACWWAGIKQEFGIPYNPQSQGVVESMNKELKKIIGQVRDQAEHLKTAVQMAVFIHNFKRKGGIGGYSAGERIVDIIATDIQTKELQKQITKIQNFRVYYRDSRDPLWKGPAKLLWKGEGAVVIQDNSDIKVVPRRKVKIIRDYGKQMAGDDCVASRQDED

Structure (SMILES) | IC50 [1] [nM] | IC50 [2] [nM] | EC50 [3] [nM] | Retention_time [4] [min] | EC50 [5] [nM] | CC50 (HOS) [nM] | selectivity ratio [9] | EC50 [12] [nM] | Ratio EC50 [18] | EC50 [20] [nM] | further results
COC(=O)[C@@H](CO)Nc1c(C(=O)NCc2ccc(F)cc2F)c(=O)n(O)c2ncccc12 | 13 | 4400 | 14.2 | 20.5 | – | – | – | – | – | – | –
CC(=O)OCCNc1c(C(=O)NCc2ccc(F)cc2F)c(=O)n(O)c2ncccc12 | 27 | 5300 | 4.5 | 23.6 | 35 | > 250000 | > 55600 | 3.1 | 1 | 4.8 | EC50 [6]: 44 nM; EC50 [7]: 4.5 nM; Ratio EC50 [8]: 4; Ratio EC50 [10]: 0.69; EC50 [11]: 4.5 nM; EC50 [13]: 16 nM; inhibition [14]: Active; Ratio EC50 [15]: 10; Ratio EC50 [16]: 8; inhibition [17]: Active; EC50 [19]: 4.5 nM
O=C(NCc1ccc(F)cc1F)c1c(Nc2ccc3c(c2)Cc2ccccc2-3)c2cccnc2n(O)c1=O | 840 | 46000 | 171 | 21.3 | – | > 250000 | > 1460 | – | 3 | – | –
NCCNc1c(C(=O)NCc2ccc(F)cc2F)c(=O)n(O)c2ncccc12 | 39 | 4500 | 35 | 25.9 | – | 9600 | – | – | – | – | –
Nc1c(C(=O)NCc2ccc(F)cc2F)c(=O)n(O)c2ncccc12 | – | – | 1.1 | 19.5 | – | > 250000 | – | – | – | – | EC50 [6]: 16 nM; EC50 [7]: 1.1 nM; EC50 [11]: 1.1 nM; EC50 [13]: 6.4 nM; inhibition [14]: Active; inhibition [17]: Active; EC50 [19]: 1.1 nM
O=C(NCc1ccc(F)cc1F)c1c(NCCCCc2ccccc2)c2cccnc2n(O)c1=O | 280 | 12000 | 50 | 26.7 | 243 | 102000 | 2040 | 116 | 0.8 | 40 | Ratio EC50 [10]: 2; Ratio EC50 [16]: 5
CNc1c(C(=O)NCc2ccc(F)cc2F)c(=O)n(O)c2ncccc12 | 27 | 3700 | 3.1 | 26.4 | – | > 250000 | – | – | – | – | –
COC(=O)[C@H](C)Nc1c(C(=O)NCc2ccc(F)cc2F)c(=O)n(O)c2ncccc12 | – | – | 4.2 | 26.4 | – | – | – | – | – | – | –
COC(=O)[C@@H](C)Nc1c(C(=O)NCc2ccc(F)cc2F)c(=O)n(O)c2ncccc12 | – | – | 11.3 | 26.4 | 89 | > 250000 | – | – | – | 8.1 | –
C[C@@H]1CCO[C@H]2Cn3cc(C(=O)NCc4ccc(F)cc4F)c(=O)c(O)c3C(=O)N12 [DOLUTEGRAVIR] | – | – | 1.6 | – | 5.8 | – | – | 3.6 | – | 4.3 | EC50 [6]: 13 nM; EC50 [13]: 11 nM
COC(=O)[C@@H](Nc1c(C(=O)NCc2ccc(F)cc2F)c(=O)n(O)c2ncccc12)c1ccccc1 | – | – | – | 22.6 | – | > 250000 | – | – | – | – | –
O=C(NCc1ccc(F)cc1F)c1c(Nc2ccccc2)c2cccnc2n(O)c1=O | 18 | 6900 | 14 | 20.2 | – | > 250000 | – | – | – | – | –
O=C(NCc1ccc(F)cc1F)c1c(NCCc2ccccc2)c2cccnc2n(O)c1=O | 50 | 8000 | 14 | 22 | – | > 250000 | – | – | – | – | –
CC(C)Nc1c(C(=O)NCc2ccc(F)cc2F)c(=O)n(O)c2ncccc12 | 16 | 1800 | 7.2 | 17 | – | > 250000 | – | – | – | – | –
O=C(NCc1ccc(F)cc1F)c1c(N2CCOCC2)c2cccnc2n(O)c1=O | 79 | 77000 | 1200 | 20.5 | 6920 | 8400 | 7 | 3730 | 1.5 | 1800 | Ratio EC50 [10]: 3; Ratio EC50 [16]: 6
O=C(NCc1ccc(F)cc1F)c1c(Nc2ccc(-c3ccccc3)cc2)c2cccnc2n(O)c1=O | 340 | 52000 | 372 | 22.8 | – | > 250000 | > 672 | – | 1 | – | –
COC(=O)[C@H](CO)Nc1c(C(=O)NCc2ccc(F)cc2F)c(=O)n(O)c2ncccc12 | 8.4 | 5800 | 9.7 | 15.9 | – | > 250000 | – | – | – | – | –
N#Cc1ccc(-c2ccc(Nc3c(C(=O)NCc4ccc(F)cc4F)c(=O)n(O)c4ncccc34)cc2)cc1 | 130 | 70000 | 123 | 22.3 | – | > 250000 | > 2030 | – | 3 | – | –
CCCCCNc1c(C(=O)NCc2ccc(F)cc2F)c(=O)n(O)c2ncccc12 | 24 | 8200 | 7.4 | 23.7 | – | 94000 | – | – | – | – | –
Nc1ccc(-c2ccc(Nc3c(C(=O)NCc4ccc(F)cc4F)c(=O)n(O)c4ncccc34)cc2)cc1 | 130 | 80000 | 6.3 | 15.6 | – | > 250000 | > 39700 | – | 16 | – | –
CN(C)c1c(C(=O)NCc2ccc(F)cc2F)c(=O)n(O)c2ncccc12 | 87 | 21000 | 268 | 21.6 | 6800 | 13000 | 49 | 2300 | 1 | 273 | Ratio EC50 [10]: 9; Ratio EC50 [16]: 25
O=C(NCc1ccc(F)cc1F)c1c(NCCO)c2cccnc2n(O)c1=O | 10 | 550 | 5.2 | 21.6 | 43 | 24000 | 4620 | 25 | 0.88 | 4.6 | EC50 [6]: 27 nM; Ratio EC50 [8]: 5; Ratio EC50 [10]: 5; EC50 [13]: 26 nM; Ratio EC50 [15]: 5; Ratio EC50 [16]: 8
CCOC(=O)[C@@H]1CCCN1c1c(C(=O)NCc2ccc(F)cc2F)c(=O)n(O)c2ncccc12 | 310 | 86000 | 590 | 12.5 | – | 18000 | 31 | – | 3 | 1660 | –
COC(=O)[C@H](Nc1c(C(=O)NCc2ccc(F)cc2F)c(=O)n(O)c2ncccc12)c1ccccc1 | – | – | 7.4 | 26.3 | – | – | – | 22 | – | – | –
O=C(NCc1ccc(F)cc1F)c1c(NC2CCCCCC2)c2cccnc2n(O)c1=O | 460 | 13000 | 12 | 25.8 | 35 | 68000 | 5670 | 14 | 0.55 | 6.6 | Ratio EC50 [10]: 1; Ratio EC50 [16]: 3
